Data published in PMC9321909 (British Journal of Haematology, 2022).
Entries after “also recorded” stand apart in the source; their conditions may differ.

How the values were obtained:
[1] = Safety: treatment-emergent adverse events, NCI CTCAE v4.03; assay type: in vivo, human (Chinese patients)
Summary of the method: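 Patients took oral test compound at 320 mg QD or 160 mg BID until progression or unacceptable toxicity. AEs were graded per NCI CTCAE v4.03, and treatment-emergent AEs were summarized. AEs of special interest included haemorrhage, atrial fibrillation/flutter, hypertension, second primary malignancies, tumour lysis syndrome, infections and cytopenias. Percentages use patients receiving ≥1 dose as the denominator.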

[2] = assay type: in vivo, human (Chinese patients)

## C=CC(=O)N1CCC([C@@H]2CCNc3c(C(N)=O)c(-c4ccc(Oc5ccccc5)cc4)nn32)CC1 [zanubrutinib]
[1]; 160 mg BID (n = 34)
  Anaemia, TEAE any grade: 12 (35.3) n (%)
  Anaemia, grade ≥ 3 TEAE: 4 (11.8) n (%)
  Atrial fibrillation/flutter, any grade TEAE of special interest: 0 (0.0) n (%)
  Cough, TEAE any grade: 5 (14.7) n (%)
  Cytopenias: Anaemia, any grade TEAE of special interest: 14 (41.2) n (%)
  Cytopenias: Neutropenia, any grade TEAE of special interest: 18 (52.9) n (%)
  Cytopenias: Thrombocytopenia, any grade TEAE of special interest: 9 (26.5) n (%)
  Haemorrhage, any grade TEAE of special interest: 11 (32.4) n (%)
  Hematuria, TEAE any grade: 6 (17.6) n (%)
  Hypertension, any grade TEAE of special interest: 0 (0.0) n (%)
  Hyperuricemia, TEAE any grade: 6 (17.6) n (%)
  Infections, any grade TEAE of special interest: 19 (55.9) n (%)
  Major haemorrhage, any grade TEAE of special interest: 1 (2.9) n (%)
  Neutropenia, grade ≥ 3 TEAE: 4 (11.8) n (%)
  Neutrophil count decreased, TEAE any grade: 17 (50.0) n (%)
  Neutrophil count decreased, grade ≥ 3 TEAE: 6 (17.6) n (%)
  Patients with ≥1 TEAE of special interest, any grade: 30 (88.2) n (%)
  Patients with ≥1 any‐grade TEAE: 33 (97.1) n (%)
  Patients with ≥1 grade 3 or higher TEAE: 18 (52.9) n (%)
  Platelet count decreased, TEAE any grade: 8 (23.5) n (%)
  Platelet count decreased, grade ≥ 3 TEAE: 1 (2.9) n (%)
  Pneumonia, TEAE any grade: 6 (17.6) n (%)
  Pneumonia, grade ≥ 3 TEAE: 3 (8.8) n (%)
  Rash, TEAE any grade: 8 (23.5) n (%)
  Second primary malignancies, any grade TEAE of special interest: 0 (0.0) n (%)
  Thrombocytopenia, grade ≥ 3 TEAE: 1 (2.9) n (%)
  Tumour lysis syndrome, any grade TEAE of special interest: 0 (0.0) n (%)
  Upper respiratory tract infection, TEAE any grade: 10 (29.4) n (%)
  Upper respiratory tract infection, grade ≥ 3 TEAE: 2 (5.9) n (%)
  Weight increased, TEAE any grade: 5 (14.7) n (%)
  White blood cell count decreased, TEAE any grade: 11 (32.4) n (%)
  White blood cell count decreased, grade ≥ 3 TEAE: 1 (2.9) n (%)
  White blood cell count increased, grade ≥ 3 TEAE: 2 (5.9) n (%)
[1]; 320 mg QD (n = 10)
  Anaemia, TEAE any grade: 4 (40.0) n (%)
  Anaemia, grade ≥ 3 TEAE: 1 (10.0) n (%)
  Atrial fibrillation/flutter, any grade TEAE of special interest: 0 (0.0) n (%)
  Cough, TEAE any grade: 3 (30.0) n (%)
  Cytopenias: Anaemia, any grade TEAE of special interest: 4 (40.0) n (%)
  Cytopenias: Neutropenia, any grade TEAE of special interest: 7 (70.0) n (%)
  Cytopenias: Thrombocytopenia, any grade TEAE of special interest: 3 (30.0) n (%)
  Haemorrhage, any grade TEAE of special interest: 4 (40.0) n (%)
  Hematuria, TEAE any grade: 3 (30.0) n (%)
  Hypertension, any grade TEAE of special interest: 1 (10.0) n (%)
  Hyperuricemia, TEAE any grade: 3 (30.0) n (%)
  Infections, any grade TEAE of special interest: 7 (70.0) n (%)
  Major haemorrhage, any grade TEAE of special interest: 0 (0.0) n (%)
  Neutropenia, grade ≥ 3 TEAE: 0 (0.0) n (%)
  Neutrophil count decreased, TEAE any grade: 7 (70.0) n (%)
  Neutrophil count decreased, grade ≥ 3 TEAE: 5 (50.0) n (%)
  Patients with ≥1 TEAE of special interest, any grade: 10 (100.0) n (%)
  Patients with ≥1 any‐grade TEAE: 10 (100.0) n (%)
  Patients with ≥1 grade 3 or higher TEAE: 6 (60.0) n (%)
  Platelet count decreased, TEAE any grade: 2 (20.0) n (%)
  Platelet count decreased, grade ≥ 3 TEAE: 1 (10.0) n (%)
  Pneumonia, TEAE any grade: 3 (30.0) n (%)
  Pneumonia, grade ≥ 3 TEAE: 0 (0.0) n (%)
  Rash, TEAE any grade: 2 (20.0) n (%)
  Second primary malignancies, any grade TEAE of special interest: 0 (0.0) n (%)
  Thrombocytopenia, grade ≥ 3 TEAE: 1 (10.0) n (%)
  Tumour lysis syndrome, any grade TEAE of special interest: 0 (0.0) n (%)
  Upper respiratory tract infection, TEAE any grade: 5 (50.0) n (%)
  Upper respiratory tract infection, grade ≥ 3 TEAE: 2 (20.0) n (%)
  Weight increased, TEAE any grade: 3 (30.0) n (%)
  White blood cell count decreased, TEAE any grade: 3 (30.0) n (%)
  White blood cell count decreased, grade ≥ 3 TEAE: 1 (10.0) n (%)
  White blood cell count increased, grade ≥ 3 TEAE: 1 (10.0) n (%)
[1]; Total (N = 44)
  Anaemia, TEAE any grade: 16 (36.4) n (%)
  Anaemia, grade ≥ 3 TEAE: 5 (11.4) n (%)
  Atrial fibrillation/flutter, any grade TEAE of special interest: 0 (0.0) n (%)
  Cough, TEAE any grade: 8 (18.2) n (%)
  Cytopenias: Anaemia, any grade TEAE of special interest: 18 (40.9) n (%)
  Cytopenias: Neutropenia, any grade TEAE of special interest: 25 (56.8) n (%)
  Cytopenias: Thrombocytopenia, any grade TEAE of special interest: 12 (27.3) n (%)
  Haemorrhage, any grade TEAE of special interest: 15 (34.1) n (%)
  Hematuria, TEAE any grade: 9 (20.5) n (%)
  Hypertension, any grade TEAE of special interest: 1 (2.3) n (%)
  Hyperuricemia, TEAE any grade: 9 (20.5) n (%)
  Infections, any grade TEAE of special interest: 26 (59.1) n (%)
  Major haemorrhage, any grade TEAE of special interest: 1 (2.3) n (%)
  Neutropenia, grade ≥ 3 TEAE: 4 (9.1) n (%)
  Neutrophil count decreased, TEAE any grade: 24 (54.5) n (%)
  Neutrophil count decreased, grade ≥ 3 TEAE: 11 (25.0) n (%)
  Patients with ≥1 TEAE of special interest, any grade: 40 (90.9) n (%)
  Patients with ≥1 any‐grade TEAE: 43 (97.7) n (%)
  Patients with ≥1 grade 3 or higher TEAE: 24 (54.5) n (%)
  Platelet count decreased, TEAE any grade: 10 (22.7) n (%)
  Platelet count decreased, grade ≥ 3 TEAE: 2 (4.5) n (%)
  Pneumonia, TEAE any grade: 9 (20.5) n (%)
  Pneumonia, grade ≥ 3 TEAE: 3 (6.8) n (%)
  Rash, TEAE any grade: 10 (22.7) n (%)
  Second primary malignancies, any grade TEAE of special interest: 0 (0.0) n (%)
  Thrombocytopenia, grade ≥ 3 TEAE: 2 (4.5) n (%)
  Tumour lysis syndrome, any grade TEAE of special interest: 0 (0.0) n (%)
  Upper respiratory tract infection, TEAE any grade: 15 (34.1) n (%)
  Upper respiratory tract infection, grade ≥ 3 TEAE: 4 (9.1) n (%)
  Weight increased, TEAE any grade: 8 (18.2) n (%)
  White blood cell count decreased, TEAE any grade: 14 (31.8) n (%)
  White blood cell count decreased, grade ≥ 3 TEAE: 2 (4.5) n (%)
  White blood cell count increased, grade ≥ 3 TEAE: 3 (6.8) n (%)
[1]; all 44 patients
  AEs leading to dose reduction: no AEs leading to dose reduction
  neutrophil count decreased, most common adverse event (any grade): 54.5%
  neutrophil count decreased, most common grade 3 or higher AE: 25.0%
  patients with AEs leading to dose interruption: 18.2%
  patients with AEs leading to treatment discontinuation: 4.5%
  reports of second primary malignancies, tumour lysis syndrome, atrial fibrillation/flutter: no reports
[1]; all events except one non‐serious grade 3 purpura
  grade of haemorrhagic events: grade 1–2; also recorded: grade 1 or 2
[1]; part I, 160 mg BID and 320 mg QD
  dose‐limiting toxicity (DLT) events: No DLT events
[2]; human, plasma, oral
  half-life: 138 to 204 min
[2]; oral 160 mg and 320 mg doses
  time of C max post dose: ~ 2 h
